Assay results: ChEMBL document CHEMBL2311473, “Characterization of antimicrobial, cytotoxic, and antiendotoxin properties of short peptides with different hydrophobic amino acids at "a" and "d" positions of a heptad repeat sequence” (J Med Chem, 2013)
In brackets after ≈: the same amount, converted by molar mass. Activity calls are given as the source filed them. The calls are words filed in the database; no cut-off is given here.

What was measured:
[1] = Cytotoxicity against human RBC assessed as hemolysis at 60 uM; format: cell-based, Erythrocyte; settings: red blood cells (RBC), read-out: Activity
Procedure, shortened: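 hRBCs in PBS exposed to peptide. Hemoglobin release read as supernatant absorbance at 540 nm. Hemolysis % = (Asample − Ablank)/(Atriton − Ablank) × 100, with PBS blank and 0.2% Triton X-100 (final) as 100% reference.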

[2] = Binding affinity to PE/PG lipid vesicles assessed as decrease in decrease in acrylamide-induced tryptophan fluorescence quenching at 1 uM; format: physicochemical
Procedure, shortened: (§1)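 Acrylamide quencher added in aliquots from 3.0 M stock to peptide with PC/Chol (8:1) or PE/PG (7:3) SUVs, peptide/lipid 1:100. Trp excited at 295 nm. Values corrected for dilution and vesicle-blank scatter, then fitted to Stern–Volmer F0/F = 1 + KSV[Q].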

Pseudomonas aeruginosa = assay: Antibacterial activity against Pseudomonas aeruginosa ATCC BAA-427 after 18 hrs by broth dilution method; format: functional; settings: ATCC BAA-427, 18 h
Procedure, shortened: (§2)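 Bacteria grown aerobically at 37 °C in Mueller-Hinton broth to mid-log phase (OD600), diluted to ~10^6 cfu/mL, then mixed 1:1 with 2-fold serial peptide dilutions in water. Incubation ~18 h at 37 °C before MIC read-out (μM).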

NIH3T3 = assay: Cytotoxicity against mouse 3T3 cells assessed as cell viability up to 25 uM by MTT assay; format: cell-based
Procedure, shortened: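 Murine 3T3 fibroblasts, grown in DMEM/IMDM with 10% FCS at 37 °C, 5% CO2, seeded at 10000 cells/well. Viability after peptide exposure measured by MTT (mitochondrial dehydrogenase) across a dose range.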

Staphylococcus aureus [3] = assay: Antibacterial activity against Staphylococcus aureus ATCC 9144 after 18 hrs by broth dilution method; format: functional; settings: ATCC 9144, 18 h; procedure, shortened: as §2
Sporothrix schenckii = assay: Antifungal activity against Sporothrix schenckii after 72 hrs by NCCLS microbroth dilution method; format: functional
Procedure, shortened: (§3)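 Microbroth dilution in MOPS-buffered RPMI 1640 following NCCLS guidelines. Inoculum 1−5 × 10^3 cells/mL, peptide range 50−0.36 (mass/mL). Plates held in a moist chamber at 35 °C and A492 read after 48 h (Candida spp.), 72 h (A. fumigatus, S. schenckii, C. neoformans) or 96 h (T. mentagrophytes). MIC taken as 90% growth inhibition versus growth control.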

Escherichia coli [4] = assay: Drug uptake in Escherichia coli ATCC 10536 assessed as membrane localization at 3 uM after 30 mins by confocal microscopic analysis; format: ADME, organism-based; settings: in vivo, 0.5 h
Procedure, shortened: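 E. coli (~10^6 CFU/mL) in LB incubated with fluorescent-labeled peptide (~3.0 μM) for half an hour. Cells centrifuged, washed and imaged by confocal microscopy (DIC and fluorescence).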

[5] = Drug uptake in human RBC assessed as membrane localization at 9 uM after 10 to 30 mins by confocal microscopic analysis; format: ADME; settings: erythrocyte
Procedure, shortened: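 Fresh hRBCs (3% in PBS) incubated with NBD-labeled peptide (~9.0 μM) for 10–30 min at 37 °C. Washed, fixed in 2% paraformaldehyde 10 min, and imaged by confocal microscopy at constant photomultiplier setting.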

Lipopolysaccharide (LPS) [6] = assay: Binding affinity to FITC-tagged LPS assessed as induction of disintegration up to 40 uM by […]; settings: in the assay text read “fluorescence dequenching” for “circular dichroism”
Procedure, shortened: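 FITC-LPS (0.5 μg/mL) titrated with increasing peptide concentrations. Disaggregation read as dequenching, i.e. rise in FITC fluorescence, monitored after each addition until emission reached equilibrium.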

Lipopolysaccharide (LPS) [7] = assay: Binding affinity to LPS assessed as inhibition of LPS-induced LAL enzyme activation at 4.5 uM after 30 mins by spectrophotometric analysis
Procedure, shortened: (§4)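 Chromogenic limulus amoebocyte lysate endotoxin kit. Peptide binding to LPS estimated from inhibition of LPS-induced LAL enzyme activation, i.e. reduced substrate colour, and reported as percentage LPS binding.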

Lipopolysaccharide (LPS) [8] = assay: Binding affinity to LPS assessed as inhibition of LPS-induced LAL enzyme activation at 9 uM after 30 mins by spectrophotometric analysis; procedure, shortened: as §4
Escherichia coli [9] = assay: Bactericidal activity against Escherichia coli ATCC 10536 assessed as induction of membrane damage at 5 uM after 30 mins by propidium iodide staining-based flow cytometric analysis; format: functional, organism-based
Procedure, shortened: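 Mid-log E. coli incubated with peptide (~5.0 μM) 30 min at 37 °C with shaking. Cells washed twice in PBS, stained with propidium iodide 30 min at 4 °C, washed and resuspended. 10000 events per sample by flow cytometry, compared with peptide-free control.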

RAW264.7 [10] = assay: Antiinflammatory activity in mouse RAW264.7 cells assessed as inhibition of LPS-induced TNFalpha secretion at 1.5 to 4.5 uM after 12 hrs by ELISA; format: functional, cell-based
Procedure, shortened: (§5)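 RAW 264.7 cells treated with LPS alone or LPS plus peptide. TNF-α and IL-6 measured by ELISA in culture supernatant and expressed as percentage inhibition of LPS-induced secretion. Mean of three independent experiments, SD shown.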

[11] = tested on: Staphylococcus epidermidis; assay: Antibacterial activity against Staphylococcus epidermidis NRRL B-4268 after 18 hrs by broth dilution method; format: functional; settings: NRRL B-4268, 18 h; procedure, shortened: as §2
Klebsiella pneumoniae = assay: Antibacterial activity against Klebsiella pneumoniae ATCC 27736 after 18 hrs by broth dilution method; format: functional; settings: ATCC 27736, 18 h; procedure, shortened: as §2
[12] = Binding affinity to PE/PG lipid vesicles assessed as induction of large blue shift at 1 uM by fluorescence assay; format: physicochemical
[13] = Binding affinity to PC/Chol lipid vesicles assessed as decrease in acrylamide-induced tryptophan fluorescence quenching at 1 uM; format: physicochemical; procedure, shortened: as §1
[14] = Binding affinity to PC/Chol lipid vesicles assessed as induction of large blue shift at 1 uM by fluorescence assay; format: physicochemical
RAW264.7 [15] = assay: Antiinflammatory activity in mouse RAW264.7 cells assessed as downregulation of LPS-induced TNFalpha expression at 4.5 uM after 24 hrs by Western blotting analysis; format: functional, cell-based
Procedure, shortened: (§6)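 RAW 264.7 cells (~2 × 10^5) stimulated with LPS 1 μg/mL plus peptide 4.5 μM for 24 h. Cells washed in ice-cold PBS and lysed in Laemmli buffer. SDS-PAGE (8% gel iNOS-2, 12% TNF-α), nitrocellulose transfer, alkaline phosphatase secondary with NBT/BCIP. Band densities normalized to β-actin. LPS-only and untreated cells served as controls.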

Lipopolysaccharide (LPS) [16] = assay: Binding affinity to LPS assessed as increase in helical structure at 36 uM by circular dichroism analysis
Procedure, shortened: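 CD spectra of peptides (36 μM) recorded alone and with LPS at 3.8 and 6.25 μM.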

Bacillus subtilis = assay: Antibacterial activity against Bacillus subtilis ATCC 6633 after 18 hrs by broth dilution method; format: functional; settings: ATCC 6633, 18 h; procedure, shortened: as §2
[17] = Binding affinity to PE/PG lipid vesicles assessed as increase in helical structure at 36 uM by circular dichroism analysis; format: physicochemical
Procedure, shortened: (§7)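 Peptides (~36 μM) with ~500 μM PC/Chol (8:1 w/w) or PE/PG (7:3 w/w) vesicles. CD spectra 250–190 nm at ~30 °C in 0.2 cm cuvette; 4–6 scans averaged at 20 nm/min, 0.5 nm interval.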

RAW264.7 [18] = assay: Antiinflammatory activity in mouse RAW264.7 cells assessed as downregulation of LPS-induced iNOS2 expression at 4.5 uM after 24 hrs by Western blotting analysis; format: functional, cell-based; procedure, shortened: as §6
[19] = Cytotoxicity against human RBC assessed as induction of membrane damage at 25 uM after 5 mins by annexin V-FITC staining-based FACS flow cytometric analysis; format: cell-based; settings: erythrocyte
Procedure, shortened: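 hRBCs (~3.0 × 10^7 cells/mL) treated with peptide (~25.0 μM) for 5 min at room temperature. Stained with FITC-annexin V and analysed by flow cytometry, 10000 events, compared with untreated control.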

RAW264.7 [20] = assay: Antiinflammatory activity in mouse RAW264.7 cells assessed as inhibition of LPS-induced IL6 secretion at 1.5 to 4.5 uM after 12 hrs by ELISA; format: functional, cell-based; procedure, shortened: as §5
Staphylococcus aureus [21] = assay: Antibacterial activity against methicillin-resistant Staphylococcus aureus after 18 hrs by broth dilution method; format: functional; procedure, shortened: as §2
Aspergillus fumigatus = assay: Antifungal activity against Aspergillus fumigatus after 72 hrs by NCCLS microbroth dilution method; format: functional; procedure, shortened: as §3
[22] = Cytotoxicity against human RBC assessed as induction of membrane depolarization at up to 16 uM by DiSC3(5) staining-based fluorescence assay; format: cell-based; settings: erythrocyte
Procedure, shortened: (§8)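 Membrane potential dye diS-C3-5 preincubated 1 h with hRBC or S. aureus suspensions; I0 is steady-state fluorescence after this incubation. Peptide then added at varying concentrations. Depolarization expressed as percentage fluorescence recovery (Ft) versus peptide concentration.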

[23] = Binding affinity to PC/Chol lipid vesicles assessed as increase in helical structure at 36 uM by circular dichroism analysis; format: physicochemical; procedure, shortened: as §7
Lipopolysaccharide (LPS) [24] = assay: Binding affinity to LPS assessed as inhibition of LPS-induced LAL enzyme activation at 18 uM after 30 mins by spectrophotometric analysis; procedure, shortened: as §4
[25] = Induction of dissipation of diffusion potential in PE/PG lipid vesicles by fluorescence assay; format: physicochemical
Procedure, shortened: (§9)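 SUVs of PC/Chol (8:1 w/w) or PE/PG (7:3 w/w) treated with peptide. Dissipation of diffusion potential taken as percentage fluorescence recovery ~5 min after peptide addition, with valinomycin used for reference levels. Plotted against peptide/lipid molar ratio.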

Escherichia coli [26] = assay: Antibacterial activity against Escherichia coli ATCC 10536 after 18 hrs by broth dilution method; format: functional; settings: ATCC 10536, 18 h; procedure, shortened: as §2
[27] = tested on: Trichophyton mentagrophytes; assay: Antifungal activity against Trichophyton mentagrophytes after 96 hrs by NCCLS microbroth dilution method; format: functional; procedure, shortened: as §3
RAW264.7 [28] = assay: Antiinflammatory activity in mouse RAW264.7 cells assessed as inhibition of LPS-induced NO production at 3 uM by Griess method; format: functional; design: scale not given: the % may be the effect or the level left
Procedure, shortened: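 RAW 264.7 cells plated at 5 × 10^5/well and exposed to LPS (E. coli 0111:B4, 1 μg/mL) together with peptide at varying doses. Cells with and without LPS served as maximum and basal NO controls. Nitrite in the supernatant measured by Griess reagent at 548 nm against a sodium nitrite standard curve, and percent inhibition of NO calculated.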

Candida albicans = assay: Antifungal activity against Candida albicans after 48 hrs by NCCLS microbroth dilution method; format: functional; procedure, shortened: as §3
Candida parapsilosis = assay: Antifungal activity against Candida parapsilosis ATCC 22019 after 48 hrs by NCCLS microbroth dilution method; format: functional; settings: Lodderomyces parapsilosis, ATCC 22019, 48 h; procedure, shortened: as §3
[29] = Induction of dissipation of diffusion potential in PC/Chol lipid vesicles by fluorescence assay; format: physicochemical; procedure, shortened: as §9
Cryptococcus neoformans = assay: Antifungal activity against Cryptococcus neoformans after 72 hrs by NCCLS microbroth dilution method; format: functional; procedure, shortened: as §3
Staphylococcus aureus [30] = assay: Bactericidal activity against Staphylococcus aureus ATCC 9144 assessed as induction of membrane depolarization at up to 7 uM by DiSC3(5) staining-based fluorescence assay; format: functional, organism-based; procedure, shortened: as §8

In the case of `CC(C)C[C@H](N)C(=O)O` [LEUCINE], the hemolysis at 60 µM [1] is reported as 80%, the Activity [2] is reported as “Active” and the MIC (Pseudomonas aeruginosa) is reported as 11.2 µM (≈ 1.47 µg/mL). The Activity (NIH3T3) was “Toxic”, the MIC (Staphylococcus aureus [3]) was 6.25 µM (≈ 0.82 µg/mL) and the MIC (Sporothrix schenckii) was 1.56 µM (≈ 0.205 µg/mL). The Drug uptake (Escherichia coli [4]) was “Active”, the Drug uptake [5] was “Active” and the Activity (Lipopolysaccharide (LPS) [6]) was “Active”. The inhibition (Lipopolysaccharide (LPS) [7]) was 72%, the inhibition (Lipopolysaccharide (LPS) [8]) was 90% and the Activity (Escherichia coli [9]) was “Active”. The inhibition (RAW264.7 [10]) was “Active”, the MIC [11] was 12.1 µM (≈ 1.59 µg/mL) and the MIC (Klebsiella pneumoniae) was 6.2 µM (≈ 0.813 µg/mL). For the same molecule, the Activity [12] was “Active”, the Activity [13] was “Active” and the Activity [14] was “Active”. For the same molecule, the Activity (RAW264.7 [15]) was “Active”, the Activity (Lipopolysaccharide (LPS) [16]) was “Active” and the MIC (Bacillus subtilis) was 10.5 µM (≈ 1.38 µg/mL). The Activity [17] was “Active”, the Activity (RAW264.7 [18]) was “Active” and the Activity [19] was “Toxic”. For the same molecule, the inhibition (RAW264.7 [20]) was “Active”, the MIC (Staphylococcus aureus [21]) was 6.25 µM (≈ 0.82 µg/mL) and the MIC (Aspergillus fumigatus) was 3.1 µM (≈ 0.407 µg/mL). For the same molecule, the Activity [22] was “Toxic”, the Activity [23] was “Active” and the inhibition (Lipopolysaccharide (LPS) [24]) was “Active”. The Activity [25] was “Active”, the MIC (Escherichia coli [26]) was 6.25 µM (≈ 0.82 µg/mL) and the MIC [27] was 1.56 µM (≈ 0.205 µg/mL). It also gave an Activity (RAW264.7 [28]) of 90%, an MIC (Candida albicans) of 3.1 µM (≈ 0.407 µg/mL) and an MIC (Candida parapsilosis) of 3 µM (≈ 0.394 µg/mL). The Activity [29] was “Active”, the MIC (Cryptococcus neoformans) was 6.1 µM (≈ 0.8 µg/mL) and the Activity (Staphylococcus aureus [30]) was “Active”.
